Experimental data published in ChEMBL document CHEMBL5715947 (Blood Cancer J, 2011).
Active and inactive are the calls of the source. The rule behind the calls is not given here.

Columns and labels:
MV4-11 [1] = test: Induction of apoptosis in human MV4-11 cells harboring FLT3-ITD mutant assessed as increase in early apoptotic cells after 48 hrs by AnnexinV-FITC/Propidium iodide staining based flow cytometric analysis; assay type: functional, cell-based; settings: dose 0.03-0.15 µM
MV4-11 [2] = test: Induction of apoptosis in human MV4-11 cells harboring FLT3-ITD mutant assessed viable cells at 0.03 uM after 48 hrs by AnnexinV-FITC/Propidium iodide staining based flow cytometric analysis (reference value: 86.15 %); assay type: functional
MV4-11 [3] = test: Induction of apoptosis in human MV4-11 cells harboring FLT3-ITD mutant assessed early apoptotic cells at 0.03 uM after 48 hrs by AnnexinV-FITC/Propidium iodide staining based flow cytometric analysis (reference value: 11.84 %); assay type: functional
MV4-11 [4] = test: Induction of apoptosis in human MV4-11 cells harboring FLT3-ITD mutant assessed late apoptotic cells at 0.03 uM after 48 hrs by AnnexinV-FITC/Propidium iodide staining based flow cytometric analysis (reference value: 1.56 %); assay type: functional
MV4-11 [5] = test: Induction of apoptosis in human MV4-11 cells harboring FLT3-ITD mutant assessed early apoptotic cells at […] after 48 hrs by AnnexinV-FITC/Propidium iodide staining based flow cytometric analysis (reference value: 11.84 %); assay type: functional; settings: dose 0.15 µM
MV4-11 [6] = test: Induction of apoptosis in human MV4-11 cells harboring FLT3-ITD mutant assessed viable cells at […] after 72 hrs by AnnexinV-FITC/Propidium iodide staining based flow cytometric analysis (reference value: 90.5 %); assay type: functional; settings: dose 0.15 µM
MV4-11 [7] = test: Induction of apoptosis in human MV4-11 cells harboring FLT3-ITD mutant assessed late apoptotic cells at […] after 72 hrs by AnnexinV-FITC/Propidium iodide staining based flow cytometric analysis (reference value: 1.48 %); assay type: functional; settings: dose 0.15 µM
MV4-11 [8] = test: Induction of apoptosis in human MV4-11 cells harboring FLT3-ITD mutant assessed necrotic cells at […] after 72 hrs by AnnexinV-FITC/Propidium iodide staining based flow cytometric analysis (reference value: 0.53 %); assay type: functional; settings: dose 0.15 µM
MV4-11 [9] = test: Induction of apoptosis in human MV4-11 cells harboring FLT3-ITD mutant assessed increase in cleaved caspase-3/7 after 16 hrs by Caspase-Glo 3/7 assay; assay type: functional, cell-based
MV4-11 [10] = test: Induction of cell cycle arrest in human MV4-11 cells harboring FLT3-ITD mutant assessed decrease in cell accumulation at S phase after 24 hrs by Propidium iodide staining based flow cytometric analysis; assay type: functional
In short: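 Cells then fixed in ice-cold 70% ethanol, stained with 20 ng/ml propidium iodide, and cell-cycle phases measured by flow cytometry.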

RS4-11 = test: Antiproliferative activity against human RS4-11 cells assessed as reduction in cell viability incubated for 48 hr by CellTiter-Glo assay; assay type: functional, cell-based; settings: RS4-11, 48 h
[11] = (§1) Induction of apoptosis in human derived Acute myeloid leukemic cells assessed increase in cleaved caspase-3/7 after 16 hrs by Caspase-Glo 3/7 assay; assay type: functional, cell-based; settings: Leukemia cell
In short: (§2)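 Expanded primary AML blasts at 300 000 cells/ml treated 16 h; caspase-3/7 activity read by Caspase-Glo 3/7 luminescence and EC50 for apoptosis induction determined.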

Leukemia cell = test: as §1; assay type: functional, cell-based; in short: as §2
[12] = Antiproliferative activity against human derived M2 Fab type Acute myeloid leukemic cells assessed as reduction in cell viability incubated for 48 hr by CellTiter-Glo assay; assay type: functional, cell-based; settings: Leukemia cell
In short: (§3)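 Primary AML peripheral blood or bone marrow mononuclear cells thawed and expanded ex vivo; blasts counted between day 10 and 13, characterised by CD123 FACS and FLT3 genotyping. Blasts treated 48 h; proliferation IC50 read by CellTiter-Glo.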

[13] = Antiproliferative activity against relapsed human derived M2 Fab type Acute myeloid leukemic cells harboring FLT3-ITD mutant assessed as reduction in cell viability incubated for 48 hr by CellTiter-Glo assay; assay type: functional, cell-based; settings: Leukemia cell; in short: as §3
[14] = Antiproliferative activity against relapsed human derived M5b Fab type Acute myeloid leukemic cells assessed as reduction in cell viability incubated for 48 hr by CellTiter-Glo assay; assay type: functional, cell-based; settings: Leukemia cell; in short: as §3
[15] = Antiproliferative activity against relapsed human derived M5b Fab type Acute myeloid leukemic cells harboring FLT3-ITD mutant assessed as reduction in cell viability incubated for 48 hr by CellTiter-Glo assay; assay type: functional, cell-based; settings: Leukemia cell; in short: as §3
MV4-11 [16] = test: Antitumor activity against human MV4-11 cells harboring FLT-3 ITD mutant xenografted in BALB/c nude mouse assessed as decrease in phosphorylated STAT5 at Y694 residue at 150 mg/kg, po measured after 2 to 4 hrs by Western blot analysis; assay type: functional, organism-based; settings: time 2-4 hrs
In short: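 Mice bearing s.c. MV4-11 xenografts given a single oral dose of 150 mg/kg in methylcellulose/Tween vehicle. Tumours harvested at 2 and 4 h; lysates immunoblotted for phospho-STAT5 with actin as loading control.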

MOLM-13 [17] = test: Antitumor activity against human MOLM-13 cells harboring FLT-3 ITD mutant xenografted in BALB/c nude mouse assessed as decrease in phosphorylated STAT5 at Y694 residue at 150 mg/kg, po measured after 3 hrs by Western blot analysis; assay type: functional, organism-based
In short: (§4)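 Mice bearing s.c. MOLM-13 xenografts given a single oral dose of 150 mg/kg. Tumours harvested at 3 h; lysates immunoblotted for phospho-FLT3, -STAT3, -STAT5, -Akt and total actin.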

MOLM-13 [18] = test: Antitumor activity against human MOLM-13 cells harboring FLT-3 ITD mutant xenografted in BALB/c nude mouse assessed as decrease in phosphorylated FLT3 at Y591 residue at 150 mg/kg, po measured after 3 hrs by Western blot analysis; assay type: functional, organism-based; in short: as §4
MOLM-13 [19] = test: Antitumor activity against human MOLM-13 cells harboring FLT-3 ITD mutant xenografted in BALB/c nude mouse assessed as decrease in phosphorylated […] residue at 150 mg/kg, po measured after 3 hrs by Western blot analysis; assay type: functional, organism-based; in short: as §4
MV4-11 [20] = test: Antitumor activity against human MV4-11 cells harboring FLT-3 ITD mutant xenografted in BALB/c nude mouse assessed as tumor growth inhibition at 25 mg/kg, po administered daily for 21 days relative to control; assay type: functional; settings: MV4-11, 504 h, time 21 day, read-out: TGI
In short: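 Female BALB/c nude mice implanted s.c. in right flank with 1 × 10^7 MV4-11 cells in serum-free medium mixed 1:1 with Matrigel. Randomised on day 11 at mean 146–150 mm3 (n=10/group); oral hydrochloride salt once daily for 21 days in 0.5% methylcellulose/0.1% Tween-80. Doses are free-base equivalents; caliper twice weekly; ANOVA with Dunnett's test.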

MOLM-13 [21] = test: Antitumor activity against human MOLM-13 cells harboring FLT-3 ITD mutant xenografted in BALB/c nude mouse assessed as tumor growth inhibition at 50 mg/kg, po bid administered daily for 7 days relative to control; assay type: functional; settings: MOLM-13, 168 h, time 7 day, read-out: TGI
MOLM-13 [22] = test: Antitumor activity against human MOLM-13 cells harboring FLT-3 ITD mutant xenografted in BALB/c nude mouse assessed as tumor growth inhibition at 150 mg/kg, […] relative to control; assay type: functional; settings: MOLM-13, 168 h, route po, read-out: TGI
MOLM-13 [23] = test: Antitumor activity against human MOLM-13 cells harboring FLT-3 ITD mutant xenografted in BALB/c nude mouse assessed as decrease in metastatic incidence at 150 mg/kg, po bid administered daily for 7 days; assay type: functional; settings: time 7 day

SMILES: C1=N/C2=N/c3ccc(OCCN4CCCC4)c(c3)COC/C=C/COCc3cccc(c3)C(=C1)N2 [PACRITINIB]
- Activity (MV4-11 [1]): Dose-Dependent Effect
- Activity (MV4-11 [2]): 68.98%
- Activity (MV4-11 [3]): 24.5%
- Activity (MV4-11 [4]): 5.58%
- Activity (MV4-11 [5]): 39.9%
- Activity (MV4-11 [6]): 20.38%
- Activity (MV4-11 [7]): 15.1%
- Activity (MV4-11 [8]): 4.06%
- Activity (MV4-11 [9]): Dose-Dependent Effect
- EC50 (MV4-11 [9]; MV4-11, 16 h): 960 nM
- Activity (MV4-11 [10]): Dose-Dependent Effect
- IC50 (RS4-11): 930 nM
- EC50 [11]: 268 nM
- Activity (Leukemia cell): Dose-Dependent Effect
- IC50 [12]: 350 nM
- IC50 [13]: 340 nM
- IC50 [14]: 460 nM
- IC50 [15]: 250 nM
- Activity (MV4-11 [16]): Active
- Activity (MOLM-13 [17]): Active
- Activity (MOLM-13 [18]): Active
- Activity (MOLM-13 [19]): Active
- inhibition in vivo at 25 mg/kg (MV4-11 [20]): 38%
- inhibition in vivo at 50 mg/kg (MOLM-13 [21]): 15%
- inhibition in vivo at 150 mg/kg (MOLM-13 [22]): 83%
- Activity (MOLM-13 [23]): 0.33
